Each structure is given as a SMILES string. Where two headings read alike, the source gives them in different places.

For one data set, the system named is orthotopic glioblastoma. As to conditions: cited from earlier work.
A further data set has as its system glioblastoma. As to conditions: cited from earlier work.
The format of data set [1] is in vivo. As to conditions: human, plasma, oral, 30 mg/day; for AUC(0-t): GM AUC0-24, plasma; for Cmax: GM Cmax; for Tmax: Median tmax (range). Summed up: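 Patients took 30 mg/day orally on days 1–4 before resection. Plasma was sampled at multiple time points through cycle 1 and at surgery, then assayed by LC-MS/MS (High Assay Range). Cmax, tmax, AUC and t½ came from non-compartmental analysis and were summarised as geometric means.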

The format of data set [2] is in vivo, human. Summed up: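 Patients took 30 mg/day orally on days 1–4, with salvage resection planned 6–24 h after the day 4 dose. Resected tumour (contrast-enhancing and non-enhancing where possible), CSF and time-matched plasma were collected during surgery. Results were summarised as geometric means. Free tissue concentration and unbound partition coefficient were estimated from plasma protein binding and tissue binding.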

A further data set concerns CCR1 mRNA. As to the kind of experiment: CCR1 mRNA in whole blood. It counts as in vivo, human. Particulars: after the fourth preoperative dose, 30 mg/day; mean (SD ± 28.5). Summed up: (§1)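 Patients took 30 mg/day orally on days 1–4 before salvage resection. Blood samples for pharmacodynamics were drawn at multiple time points through cycle 1 and at surgery. CCR1 and HEXIM1 expression in blood was measured by RNA-Seq.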

A further data set relates to HEXIM1 mRNA. As to the kind of experiment: HEXIM1 mRNA in whole blood. Format: in vivo, human. As to conditions: 72–96 h after the first preoperative dose, 30 mg/day. Summed up: as §1
Data set [3] can be described thus: Safety: treatment-related adverse events. It counts as in vivo, human. Summed up: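 AEs were coded with MedDRA 24.0 and graded by NCI CTCAE 5.0. They were reported separately for the preoperative period (30 mg/day days 1–4, until maintenance start) and for postoperative maintenance (45 mg/day 4 days on/24 days off per 28-day cycle, onward). Maintenance continued until progression, unacceptable toxicity or consent withdrawal.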

The conditions of data set [4]: stated without reference; cited from earlier work.
Data set [5] relates to advanced cancers, including high-grade gliomas. As to conditions: 45 mg/day 4 days on/24 days off per 28-day cycle; cited from earlier work.
The mark [6] stands for this setting: postoperative maintenance 45 mg/day 4 days on/24 days off, n = 16.
Where [7] appears, read: preoperative 30 mg/day days 1–4, n = 20.

`Cc1sc2c(c1C)C(c1ccc(Cl)cc1)=N[C@@H](CC(=O)Nc1ccc(O)cc1)c1nnc(C)n1-2` [OTX015]: the Antitumor activity entry in the data set on orthotopic glioblastoma was “showed antitumor activity”. Also, in the data set with orthotopic glioblastoma (markedly lower concentrations in peritumoral and distant brain tissue), the “Penetration of brain tumor tissue” value is “high penetration of brain tumor tissue”. Moreover, in the data set on glioblastoma, the “Clinical efficacy (study outcome)” value was “lack of efficacy”.

As a reminder, the half-life is how long it takes for the measured level to halve. What is called AUC(0-t) is exposure summed from dosing to a finite time, without extrapolation to infinity. Higher therefore signals more exposure. Broadly, the Cmax is the peak of the concentration-time curve. Usually Tmax stands for the time at which the peak concentration occurs. Consider `Cn1cc(-c2cc(S(C)(=O)=O)ccc2OCC2CC2)c2ccccc2c1=O` [Trotabresib], for which, in data set [1], the half-life was 46 h. In data set [1] (cycle 1 day 1, GM (% GCV)), this molecule gave an AUC(0-t) of 5080 ng·h/mL and a Cmax of 392 ng/mL. In data set [1] (cycle 1 day 4, GM (% GCV)), this molecule showed an AUC(0-t) of 11200 ng·h/mL and a Cmax of 720 ng/mL. Also, the time of peak concentration (Tmax) in data set [1] (cycle 1 day 1) came out at 1.5 h. Besides, the Tmax in [1] (cycle 1 day 4) is 1.9 h. Moreover, the “Plasma concentration at the time of surgery, GM (% GCV)” value in data set [2] (after 30 mg/day days 1–4, n = 19) came to 1020 nM. The “GM free (tissue binding-corrected) trotabresib concentration in brain tissue” value in [2] (calculated, n = 20, GM (% GCV)) was 0.028 µM. The “CSF concentration, GM (% GCV)” value in data set [2] (n = 13) was 0.14 µM. The “Brain tumor tissue concentration, GM (% GCV)” value in data set [2] (resected tissue after 30 mg/day days 1–4, n = 20) is 0.74 µM. Also, the “Blood levels of CCR1 mRNA, % of baseline levels” value in the data set on CCR1 mRNA amounted to 45.8%. Further, the “Blood levels of HEXIM1 mRNA versus baseline” value in the data set on HEXIM1 mRNA is recorded as “increased from baseline in all patients”. In data set [3] (overall study), the “Serious TRAEs” value is reported as “No serious TRAEs” and the “Treatment discontinuation due to AEs” value is reported as “No patients discontinued treatment due to AEs”. In data set [3] (setting [6]), the “Any TRAE, any grade, patients” value came to 100%; the “Asthenia, grade 3/4 TRAE, number of patients” value was found to be 1 patient; the “Thrombocytopenia, grade 3/4 TRAE, number of patients” value worked out at 5 patients. Also, the “Dose reduction due to thrombocytopenia, number of patients” value in data set [3] (postoperative treatment period, 45 mg/day) was found to be 1 patient. For the same molecule, the “Dose interruptions due to AEs, number of patients” value in data set [3] (postoperative treatment period, 45 mg/day, thrombocytopenia in 2, pancreatitis in 1) is recorded as 3 patients. Moreover, the “Surgery delayed or canceled due to an AE” value in data set [3] (preoperative 30 mg/day days 1–4) is recorded as “No patients”. In data set [3] (setting [7]), the “ALT increased, grade 3/4 TRAE, number of patients” value turned out to be 1 patient; the “Any TRAE, any grade, patients” value is recorded as 60%; the “Any TRAE, grade 3/4, patients” value is given as 10%; the “Lymphopenia, grade 3/4 TRAE, number of patients” value was determined as 1 patient. Further, the “Thrombocytopenia, grade 1/2, patients” value in data set [3] (setting [7]) came to 25%. Further, in [4], the Lipophilicity entry was “high lipophilicity”. Moreover, the “Prolonged progression-free survival (PFS) in some patients” value in [5] was “up to 3 years”.

The values are drawn from PMC10237409 (Neuro-Oncology, 2022).
